Laboratory results as given in ChEMBL document CHEMBL1127633, “Cyclic beta-casomorphin analogues with mixed mu agonist/delta antagonist properties: synthesis, pharmacological characterization, and conformational aspects” (J Med Chem, 1994).
pIC50, pKi: −log10 of the molar value. Residues, ends and D or L forms follow the SMILES beside them.

How the values were obtained:
[1] = organism: Cavia porcellus; assay: In vitro inhibition of electrically evoked contractions of the guinea pig ileum (GPI); type: functional
Summary of the method: (§1)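 Electrically evoked contractions of isolated tissue preparations. Each preparation had its own log dose-response curve with [Leu5]enkephalin as standard. Test IC50 values were normalized to that standard. Mean of three to six determinations ± SEM. Partial agonists are reported as % maximal inhibition of contraction at high concentrations.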

[2] = organism: Mus musculus; assay: In vitro inhibition of electrically evoked contractions of the mouse vas deferens (MVD); type: functional; summary of the method: as §1
[3] = biological target: Delta-type opioid receptor (Rattus norvegicus, UniProt P33533); assay: Binding affinity for delta opioid receptors was determined by displacement of [3H]DSLET from rat brain membrane binding site
Chain of Delta-type opioid receptor (P33533 whole entry): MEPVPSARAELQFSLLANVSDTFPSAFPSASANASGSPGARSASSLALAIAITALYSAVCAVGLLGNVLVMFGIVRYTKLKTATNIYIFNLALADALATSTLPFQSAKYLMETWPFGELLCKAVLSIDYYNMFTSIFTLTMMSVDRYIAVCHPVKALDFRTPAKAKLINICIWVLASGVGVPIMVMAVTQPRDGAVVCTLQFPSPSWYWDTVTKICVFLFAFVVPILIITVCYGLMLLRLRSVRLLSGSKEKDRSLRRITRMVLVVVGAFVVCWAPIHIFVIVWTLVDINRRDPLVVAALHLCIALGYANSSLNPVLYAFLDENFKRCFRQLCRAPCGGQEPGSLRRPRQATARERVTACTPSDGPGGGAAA
Summary of the method: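 Rat brain membranes incubated 2 h at 0 °C with 0.78 nM [3H]DSLET. IC50 read from dose-displacement curves. […] Mean of three to six determinations ± SEM.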

[4] = biological target: Mu-type opioid receptor (Rattus norvegicus, UniProt P33535); assay: Binding affinity for mu opioid receptors by displacement of [3H]-DAMGO from rat brain membrane binding site
Chain of Mu-type opioid receptor (P33535 whole entry): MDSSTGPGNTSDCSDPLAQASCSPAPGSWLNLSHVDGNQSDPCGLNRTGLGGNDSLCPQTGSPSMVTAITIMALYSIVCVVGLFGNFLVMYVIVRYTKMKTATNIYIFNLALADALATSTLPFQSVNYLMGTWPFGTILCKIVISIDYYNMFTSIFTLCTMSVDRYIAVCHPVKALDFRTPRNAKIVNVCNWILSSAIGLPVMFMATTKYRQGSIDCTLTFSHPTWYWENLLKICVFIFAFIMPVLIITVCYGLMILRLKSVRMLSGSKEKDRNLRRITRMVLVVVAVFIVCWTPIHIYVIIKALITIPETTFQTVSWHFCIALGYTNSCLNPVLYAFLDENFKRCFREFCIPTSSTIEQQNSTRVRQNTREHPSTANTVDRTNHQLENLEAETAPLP

Compound	pIC50 [1]	pIC50 [2]	pKi [3]	pKi [4]
N[C@@H](Cc1ccc(O)cc1)C(=O)N[C@@H]1CCCNC(=O)CNC(=O)[C@H]2CCCN2C(=O)[C@H](Cc2c[nH]c3ccccc23)NC1=O	7.56	7.79	7.99	8.68
N[C@@H](Cc1ccc(O)cc1)C(=O)N[C@@H]1CCCNC(=O)CNC(=O)[C@H]2CCCN2C(=O)[C@H](Cc2ccccc2)NC1=O	8.67	8.30	7.88	9.06
N[C@@H](Cc1ccc(O)cc1)C(=O)N[C@@H]1CCCNC(=O)CNC(=O)[C@H]2CCCN2C(=O)[C@H](Cc2ccc3ccccc3c2)NC1=O	6.42			
N[C@@H](Cc1ccc(O)cc1)C(=O)N[C@@H]1CCNC(=O)CNC(=O)[C@H]2CCCN2C(=O)[C@H](Cc2ccc3ccccc3c2)NC1=O	6.45	6.00	7.15	8.19
N[C@@H](Cc1ccc(O)cc1)C(=O)N[C@@H]1CCCNC(=O)CNC(=O)[C@H]2CCCN2C(=O)[C@H](Cc2cccc3ccccc23)NC1=O	7.83	7.52	7.63	8.47
N[C@@H](Cc1ccc(O)cc1)C(=O)N[C@@H]1CCCNC(=O)[C@H]2CCCN2C(=O)[C@H](Cc2ccc3ccccc3c2)NC1=O	7.93	7.49	7.55	8.56
NC(=O)[C@H](Cc1ccccc1)NC(=O)[C@H](Cc1ccccc1)NC(=O)[C@@H]1Cc2ccccc2CN1C(=O)[C@@H](N)Cc1ccc(O)cc1 (HELM PEPTIDE1{Y.[Tic].F.F.[am]}$$$$V2.0)	5.77			
N[C@@H](Cc1ccc(O)cc1)C(=O)NC1CCCNC(=O)CNC(=O)[C@@H]2CCCN2C(=O)[C@H](Cc2ccccc2)NC1=O (single isomer, unassigned)	7.87	7.16	5.89	8.40
N[C@@H](Cc1ccc(O)cc1)C(=O)NC1CCCNC(=O)CNC(=O)[C@@H]2CCCN2C(=O)[C@H](Cc2ccc3ccccc3c2)NC1=O (single isomer, unassigned)	5.91	5.00	5.67	7.09
